Test results published in ChEMBL document CHEMBL1821687, “Discovery, synthesis, and biological evaluation of novel SMN protein modulators” (J Med Chem, 2011).
The source made the active and inactive calls. No cut-off for these calls is given here.

Assays:
[1] = target: Survival motor neuron protein (Homo sapiens) (UniProt Q16637); assay: Activation of SMN expressed in HEK293 cells assessed as rate of induction by SMN2-promotor driven luciferase reporter gene assay relative to basal level; type: cell-based; design: concentration or dose not given beside the values
Survival motor neuron protein (Homo sapiens), sequence (Q16637 whole entry): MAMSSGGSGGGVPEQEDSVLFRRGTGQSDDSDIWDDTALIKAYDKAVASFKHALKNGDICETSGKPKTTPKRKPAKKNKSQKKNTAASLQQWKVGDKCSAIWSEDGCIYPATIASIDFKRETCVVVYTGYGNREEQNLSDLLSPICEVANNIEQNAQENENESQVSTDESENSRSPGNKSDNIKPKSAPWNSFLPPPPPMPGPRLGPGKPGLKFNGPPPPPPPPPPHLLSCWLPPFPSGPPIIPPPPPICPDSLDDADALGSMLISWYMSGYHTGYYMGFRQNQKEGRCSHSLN
Method in brief: (§1)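 HEK-293 cells stably carrying the SMN2 reporter construct, kept in DMEM with 10% FCS, glutamax, pyruvate, pen/strep and 200 µg/mL hygromycin, and assayed without hygromycin. 2,000 cells/well were plated and adhered overnight at 37 °C, 5% CO2. Compounds were added as a 7-point titration, 50 µM to 25 nM final, in 0.46% DMSO, for 30–36 h. OneGlo luminescence was normalized to 4.5 mM sodium butyrate (100%) and DMSO (0%).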

[2] = target: Survival motor neuron protein (Homo sapiens) (UniProt Q16637); assay: Activation of SMN expressed in HEK293 cells assessed as concentration required to reach 50% of maximum luciferase signal by SMN2-promotor driven luciferase reporter gene assay; type: cell-based; method in brief: as §1

NC(=O)C1CCN(c2ncc(-c3ccc4c(c3)OCO4)s2)CC1
Activity [1]: 590% | Activity [2]: 0.049 µM

CN(C)c1ccccc1-c1csc(N2CCC(C(N)=O)CC2)n1
Activity [2]: inactive

CN(C)c1cccc(-c2nc(N3CCC(C(N)=O)CC3)ncc2F)c1
Activity [1]: 373% | Activity [2]: 0.387 µM

CCOC(=O)C1CCN(c2ncc(-c3ccc4c(c3)OCCCO4)s2)CC1
Activity [1]: 320% | Activity [2]: 0.031 µM

CN(C)c1cccc(-c2cnc(N3CCC(C(N)=O)CC3)nc2)c1
Activity [1]: 236% | Activity [2]: 0.613 µM

Cn1ccc2cc(-c3csc(N4CCC(C(N)=O)CC4)n3)ccc21
Activity [1]: 534% | Activity [2]: 7.72 µM

NC(=O)C1CCN(c2nc(-c3cccs3)cs2)CC1
Activity [1]: 51% | Activity [2]: 7.72 µM

COc1ccc(-c2csc(N3CCC(C(N)=O)CC3)n2)cc1OC
Activity [1]: 59% | Activity [2]: 12.2 µM

Brc1ccc(-c2csc(N3CCCCC3)n2)cc1
Activity [1]: 272% | Activity [2]: 19.4 µM

CC(=O)Nc1ccc(-c2csc(N3CCC(C(N)=O)CC3)n2)cc1
Activity [2]: inactive

O=C(NCCCc1ccccc1)C1CCN(c2nc(-c3ccc(Br)cc3)cs2)CC1
Activity [2]: inactive

NC(=O)C1CCN(c2cc(-c3ccc4c(c3)OCCCO4)ncn2)CC1
Activity [1]: 211% | Activity [2]: 7.72 µM

NC(=O)C1CCN(c2ncc(Br)s2)CC1
Activity [2]: inactive

Cc1cccc(-c2csc(N3CCC(C(N)=O)CC3)n2)c1
Activity [1]: 187% | Activity [2]: 30.7 µM

N#Cc1ccc(-c2csc(N3CCC(C(N)=O)CC3)n2)cc1
Activity [1]: 49% | Activity [2]: 9.72 µM

c1c[nH]c(C2CCN(c3ncc(-c4ccc5c(c4)OCCCO5)s3)CC2)n1
Activity [1]: 129% | Activity [2]: 2.44 µM

NC(=O)C1CCN(c2nc(-c3ccc([N+](=O)[O-])cc3)cs2)CC1
Activity [1]: 254% | Activity [2]: 15.4 µM

NC(=O)C1CCN(c2nc(-c3cccc(Br)c3)cs2)CC1
Activity [1]: 57% | Activity [2]: 30.8 µM

CCOC(=O)C1CCN(c2nc(-c3ccc(Br)cc3)cs2)CC1
Activity [1]: 550% | Activity [2]: 7.72 µM

CN(C)c1cccc(-c2ncnc(N3CCC(C(N)=O)CC3)n2)c1
Activity [1]: 200% | Activity [2]: 1.22 µM

NC(=O)C1CCN(c2ncc(-c3ccc(Br)cc3)s2)CC1
Activity [1]: 599% | Activity [2]: 0.224 µM

O=S(=O)(c1ccccc1)N1CCN(c2nc(-c3ccc(Br)cc3)cs2)CC1
Activity [2]: inactive

N#Cc1ccccc1-c1csc(N2CCC(C(N)=O)CC2)n1
Activity [2]: inactive

CN(C)C(=O)c1ccc(-c2csc(N3CCC(C(N)=O)CC3)n2)cc1
Activity [1]: 51% | Activity [2]: 12.2 µM

Brc1ccc(-c2csc(N3CCC(c4nnn[nH]4)CC3)n2)cc1
Activity [1]: 67% | Activity [2]: 12.2 µM

NC(=O)C1CCN(c2nnc(-c3ccc(Br)cc3)s2)CC1
Activity [2]: inactive

Brc1ccc(-c2csc(N3CCNCC3)n2)cc1
Activity [1]: -97% | Activity [2]: 24.4 µM

CC(=O)c1ccc(-c2csc(N3CCC(C(N)=O)CC3)n2)cc1
Activity [1]: 130% | Activity [2]: 12.2 µM

COc1cc(OC)cc(-c2csc(N3CCC(C(N)=O)CC3)n2)c1
Activity [1]: 45% | Activity [2]: 7.72 µM

O=C(Nc1ccccc1)C1CCN(c2nc(-c3ccc(Br)cc3)cs2)CC1
Activity [1]: 262% | Activity [2]: 2.44 µM

NC(=O)C1CCN(c2nc(-c3ccc(N)cc3)cs2)CC1
Activity [2]: inactive

Cc1noc(C)c1-c1csc(N2CCC(C(N)=O)CC2)n1
Activity [2]: inactive

NC(=O)C1CCN(c2nc(-c3ccccc3C(F)(F)F)cs2)CC1
Activity [2]: inactive

CC(=O)C1CCN(c2ncc(-c3ccc4c(c3)OCCCO4)s2)CC1
Activity [2]: inactive

NC(=O)C1CCN(c2nc(-c3ccc4c(c3)OCO4)cs2)CC1
Activity [1]: 359% | Activity [2]: 2.44 µM

Cc1ccc(-c2csc(N3CCC(C(N)=O)CC3)n2)cc1
Activity [1]: 439% | Activity [2]: 1.22 µM

CCOc1ccc(-c2csc(N3CCC(C(N)=O)CC3)n2)cc1
Activity [1]: 212% | Activity [2]: 3.87 µM

CN(C)c1cccc(-c2nnc(N3CCC(C(N)=O)CC3)s2)c1
Activity [1]: 448% | Activity [2]: 0.387 µM

NC(=O)C1CCN(c2ncnc(-c3ccc4c(c3)OCCCO4)n2)CC1
Activity [1]: 186% | Activity [2]: 2.44 µM

CN(C)C(=O)C1CCN(c2nc(-c3ccc(Br)cc3)cs2)CC1
Activity [1]: 43% | Activity [2]: 30.8 µM

NC(=O)C1CCN(c2nc(-c3ccccc3-c3ccccc3)cs2)CC1
Activity [2]: inactive

CN(C)c1ccc(-c2csc(N3CCC(C(N)=O)CC3)n2)cc1
Activity [1]: 64% | Activity [2]: 30.7 µM

NC(=O)C1CCN(c2nc(-c3cccc(N)c3)cs2)CC1
Activity [2]: inactive

COc1cccc(-c2csc(N3CCC(C(N)=O)CC3)n2)c1
Activity [1]: 357% | Activity [2]: 1.94 µM

NC(=O)C1CCN(c2nc(-c3ccc4ccccc4c3)cs2)CC1
Activity [1]: 162% | Activity [2]: 7.72 µM

CN(C)c1cccc(-c2csc(N3CCC(C(N)=O)CC3)n2)c1
Activity [1]: 504% | Activity [2]: 0.97 µM

NC(=O)C1CCN(c2nc(-c3ccccc3Br)cs2)CC1
Activity [2]: inactive

O=C(c1ccco1)N1CCN(c2nc(-c3ccc(Br)cc3)cs2)CC1
Activity [2]: inactive

Brc1ccc(-c2csc(N3CCOCC3)n2)cc1
Activity [2]: inactive

NC(=O)C1CCN(c2ncc(-c3ccc(Cl)cc3)s2)CC1
Activity [1]: 498% | Activity [2]: 0.154 µM

NC(=O)C1CCN(c2nc(-c3cccc(C(F)(F)F)c3)cs2)CC1
Activity [2]: 3.87 µM

CC(C)(C)OC(=O)NC1CCN(c2nc(-c3ccc(Br)cc3)cs2)CC1
Activity [2]: inactive

NC(=O)C1CCN(c2ncc(Br)cn2)CC1
Activity [2]: inactive

CS(=O)(=O)c1ccccc1-c1csc(N2CCC(C(N)=O)CC2)n1
Activity [2]: inactive

O=C(NCCCCc1ccccc1)C1CCN(c2nc(-c3ccc(Br)cc3)cs2)CC1
Activity [2]: inactive

CC(C(=O)O)c1ccc(N2Cc3ccccc3C2=O)cc1 (stereo unspecified)
Activity [2]: > 1 µM

NC(=O)C1CCN(c2nc(-c3cccc4ccccc34)cs2)CC1
Activity [2]: inactive

O=C(NCc1ccccc1)C1CCN(c2nc(-c3ccc(Br)cc3)cs2)CC1
Activity [2]: inactive

COc1ccccc1-c1csc(N2CCC(C(N)=O)CC2)n1
Activity [2]: inactive

NC(=O)C1CCN(c2nccc(Cl)n2)CC1
Activity [2]: inactive

O=C(c1ccccc1)N1CCN(c2nc(-c3ccc(Br)cc3)cs2)CC1
Activity [2]: inactive

Cc1cnc(N2CCC(C(N)=O)CC2)nc1-c1cccc(N(C)C)c1
Activity [2]: inactive

NC(=O)C1CCN(c2nc(-c3ccc(OCc4ccccc4)cc3)cs2)CC1
Activity [2]: inactive

NC(=O)C1CCN(c2nc(-c3ccc(N4CCCCC4)nc3)cs2)CC1
Activity [2]: 6.13 µM

NC(=O)C1CCN(c2nc(-c3cc4ccccc4o3)cs2)CC1
Activity [2]: 15.4 µM

CS(=O)(=O)N1CCN(c2nc(-c3ccc(Br)cc3)cs2)CC1
Activity [2]: inactive

N#Cc1cccc(-c2csc(N3CCC(C(N)=O)CC3)n2)c1
Activity [2]: inactive

CS(=O)(=O)c1ccc(-c2csc(N3CCC(C(N)=O)CC3)n2)cc1
Activity [2]: inactive

NC(=O)C1CCN(c2nc(-c3ccccc3[N+](=O)[O-])cs2)CC1
Activity [2]: inactive

CS(=O)(=O)c1cccc(-c2csc(N3CCC(C(N)=O)CC3)n2)c1
Activity [2]: inactive

O=C(C1CCN(c2nc(-c3ccc(Br)cc3)cs2)CC1)N1CCNCC1
Activity [2]: inactive

NC(=O)C1CCN(c2nc(-c3cccnc3)cs2)CC1
Activity [2]: inactive
